1 molecule from ChEMBL document CHEMBL3414528, “Novel naftopidil-related derivatives and their biological effects as alpha1-adrenoceptors antagonists and antiproliferative agents” (Eur J Med Chem, 2015) can be followed below.

The subject of assay [1] is PC-3. In words: Induction of apoptosis in human PC3 cells assessed as total apoptotic cells at 10 uM after 24 hrs by annexin V/propidium iodide staining-based flow cytometry. The assay is classed as functional. Put shortly: (§1)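 Phosphatidylserine exposure in PC-3 cells after 24 h at 0, 5, 10, 20 or 30 μM, by Alexa Fluor 488 annexin V/PI double staining and flow cytometry; early apoptotic = AV+/PI−, late apoptotic or dead = AV+/PI+.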
Background: In flow cytometry, cells or beads pass a laser one at a time.

In assay [2] the test system is PC-3. In words: Induction of apoptosis in human PC3 cells assessed as early apoptotic cells at 30 uM after 24 hrs by annexin V/propidium iodide staining-based flow cytometry (reference value: 5.7%). The assay is classed as functional. In short, it runs like this: as §1
The species named for assay [3] is Rattus norvegicus. In words: Selectivity ratio for Sprague-Dawley rat thoracic aorta adrenergic alpha-1D receptor to Sprague-Dawley rat spleen adrenergic alpha-1B receptor. The assay is classed as tissue-based.
A short description of assay [4]: Induction of apoptosis in human PC3 cells assessed as upregulation of Bax expression after 24 hrs by Western blotting analysis. Particulars: PC-3. The assay is classed as functional, cell-based. In short, it runs like this:
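PC-3 cells exposed for 24 h to 0, 1, 5, 10, 20 or 30 μM; Bax, Bcl-2 and activated caspase-3 measured by Western blot, reported as Bax/Bcl-2 value.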
(In general: Immunoblotting shows a protein as a band on a membrane.)

The nature of assay [5]: Cell cycle arrest in human PC3 cells assessed as accumulation at G0/G1 phase at 5 uM after 24 hrs by propidium iodide staining-based flow cytometry (reference value: 39.20%). The assay is classed as functional. Particulars: PC-3. Put shortly:
(§2)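 PC-3 cells given compound at 5, 10, 15, 20 or 30 μM, or 0.1% DMSO vehicle, for 24 h; stained with propidium iodide and analysed by flow cytometry for G0/G1, S and G2/M fractions.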

The test system of assay [6] is PC-3. In words: Induction of apoptosis in human PC3 cells assessed as early apoptotic cells at 5 uM after 24 hrs by annexin V/propidium iodide staining-based flow cytometry (reference value: 5.7%). The assay is classed as functional. Put shortly: as §1
Assay [7] deals with PC-3. In words: Induction of apoptosis in human PC3 cells assessed as total apoptotic cells at 5 uM after 24 hrs by annexin V/propidium iodide staining-based flow cytometry. The assay is classed as functional. In short, it runs like this:
as §1

For assay [8], the species on record is Rattus norvegicus. Description: Selectivity ratio for Sprague-Dawley rat prostatic vas deferens adrenergic alpha-1A receptor to Sprague-Dawley rat spleen adrenergic alpha-1B receptor.
A short description of assay [9]: Cell cycle arrest in human PC3 cells assessed as accumulation at S phase at 5 uM after 24 hrs by propidium iodide staining-based flow cytometry (reference value: 27.26%). The assay is classed as functional. The note with it: PC-3. Put shortly:
as §2

In assay [10] the test system is PC-3. In words: Induction of apoptosis in human PC3 cells assessed as late apoptotic cells at 5 uM after 24 hrs by annexin V/propidium iodide staining-based flow cytometry (reference value: 2.1%). The assay is classed as functional. Put shortly:
as §1

In assay [11] the test system is PC-3. In words: Induction of apoptosis in human PC3 cells assessed as total apoptotic cells at 30 uM after 24 hrs by annexin V/propidium iodide staining-based flow cytometry. The assay is classed as functional. In short, it runs like this:
as §1

The subject of another assay is LNCaP. Description: Cytotoxicity against human LNCAP cells after 48 hrs by WST-8 assay. The assay is classed as functional, cell-based. On the technique in general: Formazan colour is commonly taken as a measure of viable cells.
The nature of assay [12]: Cell cycle arrest in human PC3 cells assessed as accumulation at G2/M phase at 30 uM after 24 hrs by propidium iodide staining-based flow cytometry (reference value: 33.04%). The note with it: PC-3. The assay is classed as functional. Put shortly: as §2
A short description of assay [13]: Cell cycle arrest in human PC3 cells assessed as accumulation at G0/G1 phase at 15 uM after 24 hrs by propidium iodide staining-based flow cytometry (reference value: 39.20%). The assay is classed as functional. Particulars: PC-3. In short, it runs like this:
as §2

Assay [14] concerns the target T1, Alpha-1D adrenergic receptor (Rattus norvegicus, UniProt P23944).
T1 sequence (P23944 whole entry): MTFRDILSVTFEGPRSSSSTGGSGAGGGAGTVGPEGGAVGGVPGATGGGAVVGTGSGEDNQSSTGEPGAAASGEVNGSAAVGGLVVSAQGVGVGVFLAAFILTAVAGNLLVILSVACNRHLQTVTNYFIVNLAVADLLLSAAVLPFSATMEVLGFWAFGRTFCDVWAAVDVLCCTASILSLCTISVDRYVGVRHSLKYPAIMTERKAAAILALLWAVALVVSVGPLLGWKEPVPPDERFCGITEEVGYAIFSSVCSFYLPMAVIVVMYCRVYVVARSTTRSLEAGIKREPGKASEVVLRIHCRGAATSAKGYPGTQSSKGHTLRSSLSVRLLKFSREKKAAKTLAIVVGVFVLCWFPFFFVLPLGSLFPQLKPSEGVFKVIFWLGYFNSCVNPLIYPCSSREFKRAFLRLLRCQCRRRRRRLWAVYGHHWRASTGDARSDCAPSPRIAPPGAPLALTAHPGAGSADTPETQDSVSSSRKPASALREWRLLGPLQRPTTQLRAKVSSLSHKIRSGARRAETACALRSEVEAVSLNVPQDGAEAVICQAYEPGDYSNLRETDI
Description: Antagonist activity at Sprague-Dawley rat thoracic aorta adrenergic alpha-1D receptor after 20 mins. The note with it: read-out: pA2 (converted). Put shortly: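 Isolated rat tissues (prostatic vas deferens, spleen, thoracic aorta) contracted with cumulative norepinephrine; concentration-response curves recorded in presence of increasing antagonist concentrations, antagonism read as rightward curve shift. Mean ± SEM of five to eight separate experiments.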

Assay [15] can be described thus: Cell cycle arrest in human PC3 cells assessed as accumulation at G2/M phase at 5 uM after 24 hrs by propidium iodide staining-based flow cytometry (reference value: 33.04%). The note with it: PC-3. The assay is classed as functional. In short, it runs like this:
as §2

Assay [16] is described as follows: Cell cycle arrest in human PC3 cells assessed as accumulation at S phase at 10 uM after 24 hrs by propidium iodide staining-based flow cytometry (reference value: 27.26%). Particulars: PC-3. The assay is classed as functional. Put shortly:
as §2

Assay [17] concerns PC-3. In words: Induction of apoptosis in human PC3 cells assessed as late apoptotic cells at 30 uM after 24 hrs by annexin V/propidium iodide staining-based flow cytometry (reference value: 2.1%). The assay is classed as functional. In short, it runs like this: as §1
Assay [18] concerns PC-3. Description: Induction of apoptosis in human PC3 cells assessed as total apoptotic cells at 20 uM after 24 hrs by annexin V/propidium iodide staining-based flow cytometry. The assay is classed as functional. Put shortly:
as §1

One may read the IC50 as the midpoint of a concentration-inhibition curve. Turning to `COc1ccccc1N1CCN(CCCNC(=O)c2cc3ccccc3n2Cc2ccccc2)CC1`, the Activity in the assay with PC-3 [1] was 51.1%; with PC-3 [2], 50.4%; in assay [4], “Dose-dependent effect”; in assay [5], 42.8%; in the assay with PC-3 [6], 20.2%; with PC-3 [7], 23.7%. The Activity amounted to 23.7% in [9]; 3.5% in the assay with PC-3 [10]; 83% with PC-3 [11]; 41.7% in assay [12]; 70.6% in assay [13]; 33.5% in assay [15]. Moreover, the Activity in [16] worked out at 15.2%; in the assay on PC-3 [17] it was 32.6%; in the assay with PC-3 [18], 62.7%. Also, the Ratio in the assay listed under Rattus norvegicus [3] came to 47.9; in the assay listed under Rattus norvegicus [8], 19.1. In the assay on LNCaP, this molecule yielded an IC50 of 25.5 µM. The Kb in assay [14] is 0.00275 µM.
